In data set [1] the test system is SK-MEL-24. The data set can be described thus: Cytotoxicity against human SK-MEL-24 cells by trypan blue exclusion assay. The data set is classed as cell-based.
The nature of data set [2]: (§1) Drug degradation in 100% mouse serum after 120 mins. The data set is classed as ADME, cell-free. The following applies: read-out: Drug degradation. The essentials: (§2)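 Peptides were dissolved in Tris buffer pH 7.4, and aliquots of a 10 mM stock were added to mouse serum (10 µL into 190 µL). Incubation was at 37 °C for 120 min. Withdrawn aliquots were quenched with glacial acetonitrile to precipitate proteins and analysed by RP-HPLC and ESI-MS. Runs were in triplicate and repeated three times.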

Data set [3] relates to Jurkat. Briefly: Cytotoxicity against human Jurkat cells by trypan blue exclusion assay. The data set is classed as cell-based.
Data set [4] addresses Integrin alpha-V/beta-3 (Homo sapiens, UniProt P05106+P06756). The data set can be described thus: Inhibition of human alphavbeta3 integrin expressed in human SK-MEL-24 cells assessed as inhibition of cell adhesion to vitronectin. Type of data set: cell-based.
In data set [5] the target is T1, Integrin alpha-4/beta-1 (Homo sapiens, UniProt P05556+P13612). The data set can be described thus: Inhibition of human alpha4beta1 integrin expressed in human Jurkat cells assessed as inhibition of cell adhesion to VCAM-1. The data set is classed as cell-based. The essentials:
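Jurkat cells (5 × 10⁵ per well) adhered to wells coated overnight at 4 °C with human recombinant VCAM-1. Wells were blocked with 1% BSA/HBSS for 30 min at 37 °C. Data are mean ± S.E.M.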

Data set [6] deals with T1, Integrin alpha-4/beta-1. Briefly: Displacement of [125I]-FN from human alpha4beta1 integrin expressed in human Jurkat cells by scintillation proximity assay. Type of data set: cell-based. A digest of the protocol: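 Jurkat cells stably expressing human α4 integrin were the integrin source. The α4 integrin–anti-α4 antibody complex was captured on anti-rabbit IgG-coated scintillant microspheres. Soluble ¹²⁵I-human FN (~440 kDa) was the radioligand, incubated overnight, with counts read as cpm. IC50 values came from competition curves and were converted to Ki by Cheng–Prusoff. Data are mean ± S.E.M.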

The test system of data set [7] is Serum. Described as §1. Type of data set: ADME, cell-free. Particulars: 2 h. The essentials: as §2

Numbered stars: 1 amine (or outer) side, 2 acyl side, 3 side chain; on linkers, the order of the positions; unused ones are H or OH. Square brackets hold non-standard residues; d marks the D form. Peptide text beside a SMILES is read from it. * marks the point of attachment. X1 = O=C(Cc1ccc(N[*:1])cc1)[*:2]; NH(2-Me-phenyl) = Cc1ccccc1N*; CO = O=C([*:1])[*:2]

T1 sequence (P05556 whole entry): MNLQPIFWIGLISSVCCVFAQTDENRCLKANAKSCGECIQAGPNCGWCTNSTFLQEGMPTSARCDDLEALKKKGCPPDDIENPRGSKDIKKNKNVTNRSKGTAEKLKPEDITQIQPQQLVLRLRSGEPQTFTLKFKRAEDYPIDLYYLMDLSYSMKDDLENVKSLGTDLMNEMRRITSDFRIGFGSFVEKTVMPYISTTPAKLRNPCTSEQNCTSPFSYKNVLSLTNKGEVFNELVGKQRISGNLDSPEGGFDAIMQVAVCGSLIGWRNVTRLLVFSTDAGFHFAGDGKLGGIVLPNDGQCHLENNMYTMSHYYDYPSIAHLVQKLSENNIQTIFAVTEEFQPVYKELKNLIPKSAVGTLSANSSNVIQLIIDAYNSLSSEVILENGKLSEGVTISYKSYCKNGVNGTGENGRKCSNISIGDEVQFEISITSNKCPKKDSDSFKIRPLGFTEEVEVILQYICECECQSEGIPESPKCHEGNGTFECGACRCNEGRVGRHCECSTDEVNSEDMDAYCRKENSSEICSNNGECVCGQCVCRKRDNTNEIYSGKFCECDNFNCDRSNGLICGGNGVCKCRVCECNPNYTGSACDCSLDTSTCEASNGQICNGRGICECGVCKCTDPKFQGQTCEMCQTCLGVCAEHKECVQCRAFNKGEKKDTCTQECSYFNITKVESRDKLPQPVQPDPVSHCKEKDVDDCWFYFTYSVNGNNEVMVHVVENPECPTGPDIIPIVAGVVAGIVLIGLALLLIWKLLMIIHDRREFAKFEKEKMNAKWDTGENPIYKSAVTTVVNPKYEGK
T1 sequence (P13612 whole entry): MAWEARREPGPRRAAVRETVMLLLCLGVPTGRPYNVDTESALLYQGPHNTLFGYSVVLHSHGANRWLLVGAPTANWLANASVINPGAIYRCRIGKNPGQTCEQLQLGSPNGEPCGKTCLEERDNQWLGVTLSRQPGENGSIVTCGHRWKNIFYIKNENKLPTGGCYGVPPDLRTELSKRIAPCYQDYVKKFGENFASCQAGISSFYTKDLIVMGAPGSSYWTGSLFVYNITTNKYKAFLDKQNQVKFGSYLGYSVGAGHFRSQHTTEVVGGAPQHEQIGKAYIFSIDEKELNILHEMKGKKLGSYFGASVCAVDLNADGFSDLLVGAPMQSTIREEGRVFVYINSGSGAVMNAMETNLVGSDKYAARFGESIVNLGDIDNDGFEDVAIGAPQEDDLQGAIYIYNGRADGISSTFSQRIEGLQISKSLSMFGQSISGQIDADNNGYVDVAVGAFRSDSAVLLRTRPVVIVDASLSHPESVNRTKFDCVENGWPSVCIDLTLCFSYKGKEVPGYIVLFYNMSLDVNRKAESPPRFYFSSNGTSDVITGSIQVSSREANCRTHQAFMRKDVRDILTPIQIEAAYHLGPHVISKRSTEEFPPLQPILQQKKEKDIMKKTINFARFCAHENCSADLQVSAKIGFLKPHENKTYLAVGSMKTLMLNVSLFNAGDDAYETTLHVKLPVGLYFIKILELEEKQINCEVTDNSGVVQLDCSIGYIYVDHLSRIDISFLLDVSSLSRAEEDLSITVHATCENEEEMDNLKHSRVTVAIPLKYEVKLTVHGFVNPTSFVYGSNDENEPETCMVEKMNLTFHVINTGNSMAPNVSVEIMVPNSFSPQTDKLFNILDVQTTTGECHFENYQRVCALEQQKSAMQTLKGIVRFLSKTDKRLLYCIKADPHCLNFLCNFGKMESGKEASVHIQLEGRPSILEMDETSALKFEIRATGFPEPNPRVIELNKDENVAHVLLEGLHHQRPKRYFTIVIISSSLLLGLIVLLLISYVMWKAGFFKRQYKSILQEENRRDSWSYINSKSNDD
Sequence of Integrin alpha-V/beta-3 (P05106 27-788 limits assumed): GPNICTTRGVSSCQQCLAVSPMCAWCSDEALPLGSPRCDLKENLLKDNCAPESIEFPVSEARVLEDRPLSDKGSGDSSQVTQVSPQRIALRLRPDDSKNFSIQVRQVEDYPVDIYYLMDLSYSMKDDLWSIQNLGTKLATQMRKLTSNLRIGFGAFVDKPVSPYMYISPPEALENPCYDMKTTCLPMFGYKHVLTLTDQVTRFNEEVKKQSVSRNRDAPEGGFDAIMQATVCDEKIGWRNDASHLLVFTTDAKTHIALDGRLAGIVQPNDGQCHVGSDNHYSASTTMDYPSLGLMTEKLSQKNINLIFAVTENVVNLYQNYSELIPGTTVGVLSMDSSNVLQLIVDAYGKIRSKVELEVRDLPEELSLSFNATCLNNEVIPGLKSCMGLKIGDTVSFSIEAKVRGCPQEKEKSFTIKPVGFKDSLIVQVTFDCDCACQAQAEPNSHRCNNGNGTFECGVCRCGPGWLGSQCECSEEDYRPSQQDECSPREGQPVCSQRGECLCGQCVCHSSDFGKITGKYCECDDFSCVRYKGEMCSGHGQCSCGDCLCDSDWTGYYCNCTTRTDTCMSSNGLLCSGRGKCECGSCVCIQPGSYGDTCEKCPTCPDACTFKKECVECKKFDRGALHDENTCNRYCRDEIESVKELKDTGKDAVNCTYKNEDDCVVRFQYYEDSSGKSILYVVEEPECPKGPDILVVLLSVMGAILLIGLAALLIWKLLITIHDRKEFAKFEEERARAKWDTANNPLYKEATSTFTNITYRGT
Sequence of Integrin alpha-V/beta-3 (P06756 31-889 limits assumed): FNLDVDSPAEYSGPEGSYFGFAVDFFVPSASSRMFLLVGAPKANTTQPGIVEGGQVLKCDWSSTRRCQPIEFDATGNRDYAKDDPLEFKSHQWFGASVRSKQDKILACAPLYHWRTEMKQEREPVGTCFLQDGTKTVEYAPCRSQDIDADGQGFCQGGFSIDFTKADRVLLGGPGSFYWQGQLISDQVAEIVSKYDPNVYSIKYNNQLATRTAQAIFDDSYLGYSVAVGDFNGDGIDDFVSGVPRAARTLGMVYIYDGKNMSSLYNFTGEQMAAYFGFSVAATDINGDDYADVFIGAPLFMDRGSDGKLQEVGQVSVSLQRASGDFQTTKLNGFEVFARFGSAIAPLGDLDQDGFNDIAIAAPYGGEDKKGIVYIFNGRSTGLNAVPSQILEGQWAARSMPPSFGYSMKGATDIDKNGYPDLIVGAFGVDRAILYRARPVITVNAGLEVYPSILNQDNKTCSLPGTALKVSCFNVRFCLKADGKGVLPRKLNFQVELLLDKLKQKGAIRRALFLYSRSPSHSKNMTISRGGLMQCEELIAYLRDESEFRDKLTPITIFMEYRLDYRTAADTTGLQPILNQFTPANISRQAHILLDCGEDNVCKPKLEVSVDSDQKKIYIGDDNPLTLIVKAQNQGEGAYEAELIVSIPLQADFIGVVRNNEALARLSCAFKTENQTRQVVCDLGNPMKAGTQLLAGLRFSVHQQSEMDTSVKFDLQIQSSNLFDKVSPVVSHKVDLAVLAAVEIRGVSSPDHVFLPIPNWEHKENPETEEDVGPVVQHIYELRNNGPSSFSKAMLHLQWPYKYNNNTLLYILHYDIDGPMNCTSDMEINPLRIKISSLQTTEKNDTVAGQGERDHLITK
Sequence of Integrin alpha-V/beta-3 (P06756 891-1048 limits assumed): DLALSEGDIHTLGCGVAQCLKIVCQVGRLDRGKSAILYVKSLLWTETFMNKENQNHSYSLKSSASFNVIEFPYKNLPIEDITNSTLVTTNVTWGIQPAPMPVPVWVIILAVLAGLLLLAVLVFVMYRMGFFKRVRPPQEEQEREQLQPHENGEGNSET

On to `Cc1ccccc1NC(=O)Nc1ccc(CNC(=O)[C@H]2CCN(C(=O)[C@H](CC(=O)O)NC(=O)Cc3ccccc3)C2)cc1`, for which the Activity result in data set [1] and in data set [3] was “Non-toxic” each time. Also, the metabolised at 2 h in data set [2] came to 10%. In addition, the IC50 in data set [4] is greater than 100000 nM; in data set [5] it was 80 nM; in data set [6], 100 nM. Further, the inhibition entry in data set [5] and in data set [6] was “Dose-dependent effect” throughout. Also, the Ki in data set [6] is 60 nM.
For the compound `Cc1ccccc1NC(=O)Nc1ccc(CC(=O)N2CC[C@H](C(=O)N[C@@H](CC(=O)O)C(=O)OCc3ccccc3)C2)cc1`, the IC50 in data set [5] and in data set [6] was greater than 100000 nM throughout. The Ki in data set [6] is greater than 100000 nM.
On to `Cc1ccccc1NC(=O)Nc1ccc(CNC(=O)[C@H]2CCN(C(=O)[C@H](CC(=O)O)NC(=O)c3c(Cl)cccc3Cl)C2)cc1`, for which the IC50 in data set [5] is greater than 100000 nM. For the same compound, in data set [6], the IC50 was found to be 3900 nM, the Ki is 2400 nM and the inhibition result was “Dose-dependent effect”.
With `Cc1ccccc1NC(=O)Nc1ccc(CNC(=O)[C@H]2CCN(C(=O)C[C@H](NC(=O)c3c(Cl)cccc3Cl)C(=O)O)C2)cc1`, the IC50 in data set [5] and in data set [6] was greater than 100000 nM each time. The Ki in data set [6] was greater than 100000 nM.
Take `Cc1ccccc1NC(=O)Nc1ccc(CC(=O)N[C@@H](CC(C)C)C(=O)N[C@@H](CC(=O)O)C(=O)N[C@H](C(=O)N2CCC[C@H]2C(=O)O)C(C)C)cc1` ({NH(2-Me-phenyl)-CO}-[X1]LDVP-OH): in data set [7], the Stability entry is “Unstable”. The inhibition result in data set [5] and in data set [6] was “Dose-dependent effect” throughout.
Regarding `Cc1ccccc1NC(=O)Nc1ccc(CNC(=O)[C@H]2CCN(C(=O)C[C@H](NC(=O)Cc3ccccc3)C(=O)O)C2)cc1`, the Activity entry in data set [1] and in data set [3] was “Non-toxic” throughout. Also, in data set [2], the metabolised at 2 h is less than 5%. Besides, the IC50 in data set [4] is greater than 100000 nM; in data set [5], 93 nM; in data set [6] it was 290 nM. Besides, the inhibition entry in data set [5] and in data set [6] was “Dose-dependent effect” in each case. In data set [6], this compound had a Ki of 180 nM.
